Test results published in ChEMBL document CHEMBL1122014, “1,2,5-thiadiazole 1-oxide and 1,1-dioxide derivatives. A new class of potent histamine H2-receptor antagonists” (J Med Chem, 1982).

Assays:
Cavia porcellus = species on record: Cavia porcellus; assay: Antagonism of the positive chronotropic action of histamine in the isolated guinea pig atrium; type: functional; settings: Cardiac atrium
Outline: (§1)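 Isolated guinea pig right atrium; antagonism of the positive chronotropic response to histamine. Apparent KB from the Furchgott method: KB = antagonist concentration/(dose ratio − 1), using a single antagonist concentration that gave parallel dose-response shifts without lowering the maximum. Values are means of three to five preparations per antagonist.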

Rattus norvegicus = species on record: Rattus norvegicus; assay: Inhibition of gastric acid secretion in the pylorus-ligated rat (after 2h); type: functional; settings: Stomach
Outline: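 Pylorus-ligated rat, by a modified Shay procedure. Compound given subcutaneously at no fewer than five dose levels (three in one case), with at least five rats per dose.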

[1] = Potency ratio in pylorus-ligated rat relative to cimetidine (after 2h); type: functional
Histamine H1 receptor = Histamine H1 receptor (Cavia porcellus, UniProt P31389); assay: Antagonism of Histamine H1 receptor in the isolated guinea pig ileum; type: functional, tissue-based; settings: read-out: pA2 (converted)
Outline: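 Isolated guinea pig ileum; contractile responses to histamine (H1) or methacholine (muscarinic) were tested for blockade.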

Histamine H2 receptor = Histamine H2 receptor (Cavia porcellus, UniProt P47747); assay: Competitive antagonism of Histamine H2 receptor in the isolated guinea pig atrium; type: functional, tissue-based, Cardiac atrium; settings: read-out: pA2 (converted); outline: as §1
Adrenergic receptor beta = Adrenergic receptor beta (Rattus norvegicus, UniProt P18090+P10608+P26255); assay: Antagonism of Beta adrenergic receptor in the isolated rat uterus; type: functional, tissue-based

Sequence of Histamine H1 receptor (P31389 whole entry): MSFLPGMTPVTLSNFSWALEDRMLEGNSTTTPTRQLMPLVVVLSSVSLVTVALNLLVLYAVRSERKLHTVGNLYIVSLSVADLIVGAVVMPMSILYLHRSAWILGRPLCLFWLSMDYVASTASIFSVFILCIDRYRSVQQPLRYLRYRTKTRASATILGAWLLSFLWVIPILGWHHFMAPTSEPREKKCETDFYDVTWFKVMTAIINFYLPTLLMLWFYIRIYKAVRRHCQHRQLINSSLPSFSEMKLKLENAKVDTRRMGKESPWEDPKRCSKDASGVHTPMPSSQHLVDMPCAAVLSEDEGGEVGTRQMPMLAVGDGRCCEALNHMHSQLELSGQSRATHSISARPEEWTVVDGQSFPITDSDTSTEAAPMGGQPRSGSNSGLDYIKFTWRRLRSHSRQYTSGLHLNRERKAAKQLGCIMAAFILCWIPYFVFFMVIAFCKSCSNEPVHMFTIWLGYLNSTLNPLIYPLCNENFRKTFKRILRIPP
Sequence of Histamine H2 receptor (P47747 whole entry): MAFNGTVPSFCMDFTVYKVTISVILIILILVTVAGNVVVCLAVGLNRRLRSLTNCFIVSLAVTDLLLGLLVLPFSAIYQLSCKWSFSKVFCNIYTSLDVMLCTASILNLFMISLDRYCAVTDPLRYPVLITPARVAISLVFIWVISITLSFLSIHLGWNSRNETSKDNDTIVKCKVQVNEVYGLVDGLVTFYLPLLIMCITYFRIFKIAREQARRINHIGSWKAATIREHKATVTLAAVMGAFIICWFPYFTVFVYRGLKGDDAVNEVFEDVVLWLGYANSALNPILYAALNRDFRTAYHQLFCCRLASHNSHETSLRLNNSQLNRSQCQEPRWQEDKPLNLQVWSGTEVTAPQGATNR

With `CNC1=NS(=O)(=O)N=C1NCCSCc1[nH]cnc1C` the Kb (Cavia porcellus) was 11500 nM, the ED50 (Rattus norvegicus) was 131 µmol/kg and the Ratio [1] was 0.07.

With `CNC1=NS(=O)(=O)N=C1NCCSCc1ccc(CN(C)C)s1` the Kb (Cavia porcellus) was 140 nM, the ED50 (Rattus norvegicus) was 0.072 µmol/kg and the Ratio [1] was 94.

For `N=C(N)Nc1nc(CSCCNc2n[s+]([O-])nc2N)cs1` (centres undefined), the Kb (Histamine H1 receptor) was 126000 nM, the Kb (Histamine H2 receptor) was 25.1 nM and the pA2 (Adrenergic receptor beta) was 4.3.

Compound `CN/C(=N\CCSCc1nc[nH]c1C)NC#N` [CIMETIDINE] has a Kb (Cavia porcellus) of 1200 nM and an ED50 (Rattus norvegicus) of 9.4 µmol/kg.

Work on `CN(C)Cc1cccc(OCCCNc2n[s+]([O-])nc2N)c1` (centres undefined) yielded a Kb (Cavia porcellus) of 65 nM, an ED50 (Rattus norvegicus) of 0.066 µmol/kg and a Ratio [1] of 142.
